Test results from ChEMBL document CHEMBL5724801, “EUbOPEN Chemogenomics Library - Multiplex” (2024).
“And” between values parts separate entries of the source, which are not always exact repeats. Identical values can stand only once.

System: U2OS
Experiment: Multiplex assay against U2OS
Type: toxicity, cell-based
Conditions: human
Method in brief: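 Live cells carried four stains from seeding: Hoechst33342, BioTracker Green Microtubule Cytoskeleton Dye, MitoTracker Red and Annexin V Alexa Fluor 680. They were imaged on a CQ1 microscope at 37°C and 5% CO2 after compound addition. Using CellPathfinder machine-learning gating, cells were split into Hoechst high-intensity objects or normal cells, normal cells into healthy, pyknosed or fragmented nuclei, and pyknosed cells into mitotic or apoptotic; tubulin, mitochondrial-mass and membrane-permeability phenotypes are per cents of healthy-nucleus cells.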

[1] = 12 h, 1 µM, compound concentration 1 uM
[2] = 12 h, 10 µM, compound concentration 10 uM
[3] = 24 h, 1 µM, compound concentration 1 uM
[4] = 24 h, 10 µM, compound concentration 10 uM
[5] = 48 h, 1 µM, compound concentration 1 uM
[6] = 48 h, 10 µM, compound concentration 10 uM

CC(/C=C1\SC(=S)N(CCCC(=O)Nc2ccc(C(=O)O)c(O)c2)C1=O)=C\c1ccccc1
Population Apoptotic (%) [1]: 94% and 100%
Population Fragmented Nuclei (%) [1]: 26% and 12%
Population Healthy Nuclei (%) [1]: 64% and 80%
Population Hoechst High Intensity Objects (%) [1]: 3% and 4%
Population Membrane Permeable-Phenotype (%) [1]: 4% and 3%
Population Mitochondria Different-Phenotype (%) [1]: 1% and 2%
Population Mitotic Cells (%) [1]: 5% and 0%
Population Normal (%) [1]: 96% and 95%
Population Pyknosed Nuclei (%) [1]: 8% and 7%
Population Tubulin-Different-Phenotype (%) [1]: 3% and 0%
Total Cell Count [1]: 205 and 133
Population Apoptotic (%) [2]: 91% and 72%
Population Fragmented Nuclei (%) [2]: 28% and 16%
Population Healthy Nuclei (%) [2]: 61% and 72%
Population Hoechst High Intensity Objects (%) [2]: 3% and 0%
Population Membrane Permeable-Phenotype (%) [2]: 12% and 4%
Population Mitochondria Different-Phenotype (%) [2]: 2% and 1%
Population Normal (%) [2]: 96% and 100%
Population Pyknosed Nuclei (%) [2]: 9% and 10%
Population Tubulin-Different-Phenotype (%) [2]: 4% and 5%
Total Cell Count [2]: 241 and 101
Population Apoptotic (%) [3]: 83% and 94%
Population Fragmented Nuclei (%) [3]: 25% and 9%
Population Healthy Nuclei (%) [3]: 64% and 79%
Population Hoechst High Intensity Objects (%) [3]: 3% and 1%
Population Membrane Permeable-Phenotype (%) [3]: 4% and 10%
Population Mitochondria Different-Phenotype (%) [3]: 1%
Population Normal (%) [3]: 96% and 98%
Population Pyknosed Nuclei (%) [3]: 10%
Population Tubulin-Different-Phenotype (%) [3]: 1%
Total Cell Count [3]: 247 and 177
Population Apoptotic (%) [4]: 88% and 53%
Population Fragmented Nuclei (%) [4]: 26% and 16%
Population Healthy Nuclei (%) [4]: 64% and 72%
Population Hoechst High Intensity Objects (%) [4]: 2% and 0%
Population Membrane Permeable-Phenotype (%) [4]: 7%
Population Mitochondria Different-Phenotype (%) [4]: 3% and 6%
Population Normal (%) [4]: 97% and 100%
Population Pyknosed Nuclei (%) [4]: 8% and 11%
Population Tubulin-Different-Phenotype (%) [4]: 3% and 6%
Total Cell Count [4]: 298 and 111
Population Apoptotic (%) [5]: 93% and 78%
Population Fragmented Nuclei (%) [5]: 16% and 11%
Population Healthy Nuclei (%) [5]: 74% and 79%
Population Hoechst High Intensity Objects (%) [5]: 2% and 3%
Population Membrane Permeable-Phenotype (%) [5]: 5% and 4%
Population Mitochondria Different-Phenotype (%) [5]: 1% and 3%
Population Normal (%) [5]: 97% and 96%
Population Pyknosed Nuclei (%) [5]: 8% and 9%
Population Tubulin-Different-Phenotype (%) [5]: 1% and 2%
Total Cell Count [5]: 368 and 253
Population Apoptotic (%) [6]: 97% and 82%
Population Fragmented Nuclei (%) [6]: 19% and 16%
Population Healthy Nuclei (%) [6]: 68% and 73%
Population Hoechst High Intensity Objects (%) [6]: 2% and 1%
Population Membrane Permeable-Phenotype (%) [6]: 6% and 4%
Population Mitochondria Different-Phenotype (%) [6]: 2% and 1%
Population Normal (%) [6]: 97% and 98%
Population Pyknosed Nuclei (%) [6]: 12% and 10%
Population Tubulin-Different-Phenotype (%) [6]: 4% and 0%
Total Cell Count [6]: 396 and 170

CCOc1c2c(c(OCC)c3ncccc13)CN(c1ccc(CS(=O)(=O)NC(=O)Cc3ccccc3OC)cc1C)C2=O
Population Apoptotic (%) [1]: 64% and 100%
Population Fragmented Nuclei (%) [1]: 22% and 13%
Population Healthy Nuclei (%) [1]: 70% and 82%
Population Hoechst High Intensity Objects (%) [1]: 2% and 1%
Population Membrane Permeable-Phenotype (%) [1]: 7% and 9%
Population Mitochondria Different-Phenotype (%) [1]: 3%
Population Normal (%) [1]: 97% and 98%
Population Pyknosed Nuclei (%) [1]: 7% and 4%
Population Tubulin-Different-Phenotype (%) [1]: 2% and 6%
Total Cell Count [1]: 189 and 93
Population Apoptotic (%) [2]: 81% and 80%
Population Fragmented Nuclei (%) [2]: 30% and 21%
Population Healthy Nuclei (%) [2]: 63% and 75%
Population Hoechst High Intensity Objects (%) [2]: 2%
Population Membrane Permeable-Phenotype (%) [2]: 5% and 8%
Population Mitochondria Different-Phenotype (%) [2]: 3% and 6%
Population Mitotic Cells (%) [2]: 18% and 20%
Population Normal (%) [2]: 97%
Population Pyknosed Nuclei (%) [2]: 6% and 3%
Population Tubulin-Different-Phenotype (%) [2]: 2% and 3%
Total Cell Count [2]: 248 and 136
Population Apoptotic (%) [3]: 80% and 100%
Population Fragmented Nuclei (%) [3]: 21% and 19%
Population Healthy Nuclei (%) [3]: 71% and 76%
Population Hoechst High Intensity Objects (%) [3]: 3% and 1%
Population Membrane Permeable-Phenotype (%) [3]: 4% and 7%
Population Mitochondria Different-Phenotype (%) [3]: 0% and 4%
Population Mitotic Cells (%) [3]: 20% and 0%
Population Normal (%) [3]: 96% and 98%
Population Pyknosed Nuclei (%) [3]: 6% and 4%
Population Tubulin-Different-Phenotype (%) [3]: 1% and 4%
Total Cell Count [3]: 235 and 125
Population Apoptotic (%) [4]: 76% and 100%
Population Fragmented Nuclei (%) [4]: 27% and 17%
Population Healthy Nuclei (%) [4]: 61% and 76%
Population Hoechst High Intensity Objects (%) [4]: 3% and 0%
Population Membrane Permeable-Phenotype (%) [4]: 6%
Population Mitochondria Different-Phenotype (%) [4]: 2%
Population Mitotic Cells (%) [4]: 23% and 0%
Population Normal (%) [4]: 96% and 99%
Population Pyknosed Nuclei (%) [4]: 10% and 5%
Population Tubulin-Different-Phenotype (%) [4]: 1% and 5%
Total Cell Count [4]: 285 and 152
Population Apoptotic (%) [5]: 85% and 100%
Population Fragmented Nuclei (%) [5]: 19% and 17%
Population Healthy Nuclei (%) [5]: 74% and 79%
Population Hoechst High Intensity Objects (%) [5]: 2% and 4%
Population Membrane Permeable-Phenotype (%) [5]: 3% and 7%
Population Mitochondria Different-Phenotype (%) [5]: 1% and 3%
Population Mitotic Cells (%) [5]: 15% and 0%
Population Normal (%) [5]: 97% and 95%
Population Pyknosed Nuclei (%) [5]: 5% and 2%
Population Tubulin-Different-Phenotype (%) [5]: 2% and 5%
Total Cell Count [5]: 344 and 167
Population Apoptotic (%) [6]: 91% and 100%
Population Fragmented Nuclei (%) [6]: 19% and 18%
Population Healthy Nuclei (%) [6]: 71% and 74%
Population Hoechst High Intensity Objects (%) [6]: 2%
Population Membrane Permeable-Phenotype (%) [6]: 5% and 8%
Population Mitochondria Different-Phenotype (%) [6]: 1% and 4%
Population Mitotic Cells (%) [6]: 8% and 0%
Population Normal (%) [6]: 97%
Population Pyknosed Nuclei (%) [6]: 9% and 6%
Population Tubulin-Different-Phenotype (%) [6]: 2% and 3%
Total Cell Count [6]: 385 and 236
